# The list is not random: actives were taken first. Their share in the collection is about 1.8%.
# CHRM5 antagonist: blocks acetylcholine activation of human M5 receptor. inhibition, % at 3 µM. P08912. 360,000 compounds, 0.59% hits. CHO-hM5 cells, Fluo-8 calcium fluorescence, ACh EC80;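 active = inhibition above a per-plate cutoff, the mean of that plate's test compounds plus 3 SD, cut at about 27% in these data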;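 note: 0% = acetylcholine EC80 with DMSO and 100% = DMSO without agonist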
# M5 PAM: potentiates acetylcholine response at human M5 receptor; P08912; CHO-K1 hM5, Fluo-8 calcium, ACh EC20 PAM; 0% = ACh EC20, 100% = ACh EC100; activation, % at 3 µM; 360,000 compounds, 0.3% hits; AID 624038;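 active = activation above the run cutoff, the mean activation of all test compounds plus 3 SD, cut at about 18% in these data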
#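 Probe or stimulus: acetylcholine, EC20 level; Assay system: human M5 receptor in CHO-K1 cells; Schedule: compound preincubation 140 s before EC20 acetylcholine addition; Technique: intracellular calcium via Fluo-8 fluorescence; Dosing: single-point, 3 µM nominal; Read-out basis: percent activation from peak-over-basal fluorescence ratio, scaled EC20-to-EC100 acetylcholine; Repeats: one well per compound, no replicates.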
# M4 ag: CHRM4 agonism in calcium assay; P08173; CHO-K1 hM4/Gqi5, Fluo-8 calcium fluorescence; vehicle 0%, full acetylcholine response 100%; activation, % at 3 µM; 360,000 compounds, 0.14% hits;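 active = activation above the run mean over all test wells plus 3 SD, cut at about 32% in these data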;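 note: peak over basal fluorescence ratio per well then scaled between controls; 0% = DMSO wells and 100% = acetylcholine at EC100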
# Target sequence (P08173 whole entry, looked up): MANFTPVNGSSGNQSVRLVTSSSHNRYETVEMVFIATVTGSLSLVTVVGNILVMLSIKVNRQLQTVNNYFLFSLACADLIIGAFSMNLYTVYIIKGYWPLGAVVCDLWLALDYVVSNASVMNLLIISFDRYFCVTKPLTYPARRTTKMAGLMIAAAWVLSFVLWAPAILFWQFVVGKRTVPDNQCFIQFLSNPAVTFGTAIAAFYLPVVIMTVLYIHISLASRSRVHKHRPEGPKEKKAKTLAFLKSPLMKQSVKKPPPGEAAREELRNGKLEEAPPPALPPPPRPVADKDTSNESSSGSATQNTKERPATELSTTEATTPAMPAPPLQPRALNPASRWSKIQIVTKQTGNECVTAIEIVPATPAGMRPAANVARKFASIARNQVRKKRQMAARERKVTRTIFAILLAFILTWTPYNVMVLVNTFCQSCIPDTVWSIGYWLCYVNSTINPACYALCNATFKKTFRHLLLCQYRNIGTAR
# M5 ag: agonists of human muscarinic M5 receptor (CHRM5); P08912; CHO-K1 hM5 cells, Fluo-8 calcium fluorescence; 0% DMSO wells, 100% maximal acetylcholine response; activation, % at 3 µM; 360,000 compounds, 0.19% hits; AID 624037;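 active = activation above the run's mean over test compounds plus 3 SD, cut at about 23% in these data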;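 note: signal is peak over basal fluorescence ratio across the kinetic read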
# M4 antag: blocks acetylcholine activation of human M4 receptor; P08173; CHO-hM4 cells, ACh EC80, Fluo-8 calcium fluorescence; inhibition, % at 3 µM; 360,000 compounds, 0.73% hits;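 active = inhibition above its plate's cutoff, the mean inhibition of sample wells plus 3 SD, cut at about 27% in these data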;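 note: 0% = acetylcholine EC80 with DMSO and 100% = DMSO without agonist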
# CHRM4 PAM: positive allosteric modulators of human muscarinic M4 receptor; AID 624126; P08173; CHO-K1 hM4/Gqi5, Fluo-8 calcium fluorescence, ACh EC20; 0% = ACh EC20, 100% = maximal ACh; 360,000 compounds, 0.4% hits; activation, % at 3 µM;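 active = activation above its plate's cutoff, the mean activation of sample wells plus 3 SD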
# Starred values were filed as active, the others as inactive.
SMILES,CHRM5 antagonist,M5 PAM,M4 ag,M5 ag,M4 antag,CHRM4 PAM
CC(=O)c1cccc(NC(=O)c2ccc(Br)o2)c1,3.9,0.7,2.5,-1.4,28.9*,16.1
Cn1c(Cc2ccccc2)nnc1SCc1nc2ccccc2c(=O)[nH]1,-9.0,6.6,1.9,-0.2,-9.5,5.0
CC(=O)Nc1cccc(NC(=O)CSc2ncc(-c3ccc(Cl)cc3)n2Cc2ccco2)c1,22.6,-25.1,17.6,6.3,28.7*,-15.2
COCCN1Cc2cccc(C(=O)Nc3c(C)cc(C)cc3C)c2C1=O,-4.1,37.4*,1.3,22.0,-1.2,12.2
O=C(c1cccc(Cl)c1)C1CCCN(Cc2ccc(N3CCNC3=O)cc2)C1 (stereo unspecified),8.1,-15.7,0.8,-15.9,28.9*,-24.4
C=CCN(C(C(=O)OC)C(C)C)S(=O)(=O)CCNCc1ccccc1 (stereo unspecified),4.0,4.2,3.0,1.4,-7.0,9.5
O=C(CC1SC(=NCc2ccccc2)NC1=O)Nc1ccccc1 (stereo unspecified),14.6,-3.3,0.4,-3.9,7.0,4.5
Nc1ncnc2c1ncn2C1OC(C(=O)NC2CC2)C(O)C1O (stereo unspecified),2.1,2.4,0.2,-0.1,36.3*,-8.4
OC(c1ccc(F)cc1)C(CN1CCOCC1)c1ccccc1 (stereo unspecified),-2.3,1.6,-0.3,-1.3,-5.6,-6.3
CCCCCCC1NC(C(=O)O)CS1 (stereo unspecified),-3.7,6.0,-0.1,-9.1,-4.6,18.0*
CCN(CC(=O)Nc1c(F)cccc1F)C(=O)c1ccc(-n2cncn2)c([N+](=O)[O-])c1,-0.3,0.8,-0.2,4.5,34.6*,-6.0
COc1ccc(NC(=O)COC(=O)CC2CCCC2)cc1Cl,0.3,1.3,1.4,0.7,-4.1,-1.8
Cc1cc(/C=C2/C(=O)N(C)C(=S)N2C)ccc1N1CCCC1,13.8,-3.9,4.0,9.9,2.2,3.5
c1ccc(C(Cc2nc(-c3ccncc3)no2)c2ccccc2)cc1,30.7*,-16.4,1.5,0.4,18.4,-10.9
CCn1nc(C(=O)OCC(=O)c2ccc(F)cc2)c2ccccc2c1=O,-7.3,-3.7,6.9,-4.8,-8.2,28.0*
CN1CCN(C2=Cc3ccccc3Sc3cc(F)c(F)cc32)CC1,22.2,-42.8,3.8,-12.4,16.8,-16.6
CC(C)C(C)NC(=O)CN1C(=O)NC2(CCCc3ccccc32)C1=O (stereo unspecified),4.5,-4.1,0.3,-1.0,3.6,-4.4
CCNc1ccc(C(=O)OCC(=O)NCCN2C(=O)CSC2=O)cc1[N+](=O)[O-],-10.4,22.4*,3.0,4.7,-7.9,6.2
O=C(Nc1ccc(N2CCCCCC2)cc1)c1cccc(S(=O)(=O)N2CCOCC2)c1,10.6,-11.9,10.9,3.9,1.8,-7.9
O=C(CCc1ccccc1)N=C1SC2CS(=O)(=O)CC2N1c1ccccc1F (stereo unspecified),0.8,-3.1,0.7,-2.0,4.5,-3.8
Cc1c(NC(=O)OCCNC(=O)COc2c(Cl)cccc2Cl)sc(=S)n1C,-5.0,6.2,1.8,-12.6,-13.4,9.1
CCC(O)(Cc1ccccn1)Cc1ccccn1,15.0,-7.0,0.1,-4.5,2.5,1.5
O=C(c1cccc(Cl)c1)C1CCCN(C(=O)c2ccoc2)C1 (stereo unspecified),39.2*,-17.9,11.5,-4.5,1.4,-5.5
N#Cc1ccc[n+](CC(=O)c2ccc(Cl)cc2)c1,-10.1,22.8*,0.5,4.5,-18.5,3.3
COc1ccccc1CNC(=O)c1ccc2nc(C)c(N(C)Cc3ccc(NC(C)=O)cc3)n2c1,3.8,-0.2,7.4,-0.4,-3.3,-5.0
SMILES,CHRM5 antagonist,M5 PAM,M4 ag,M5 ag,M4 antag,CHRM4 PAM
c1ccc(-c2csc3ncnc(NCC4COc5ccccc5O4)c23)cc1 (stereo unspecified),37.5*,-16.3,4.8,-4.5,37.9*,-9.6
Cc1cccc(N2C(=O)N3[C@H](c4ccc(Cl)cc4)[C@@H]4C(=O)N(C5CCCCC5)C(=O)[C@@H]4[C@]3(Cc3ccc(Cl)cc3)C2=O)c1,-13.1,19.0*,1.6,7.2,-14.9,5.9
CCc1ccc(CN(C)Cc2c(C(=O)N3CCOCC3)nc3c(C)cccn23)nc1,2.2,-4.1,1.4,-1.4,5.6,-2.6
Cc1cc(C)c(OCCCCN2CCNCC2)c(C)c1,-3.9,4.7,0.4,1.2,29.6*,-11.5
O=S(=O)(Nc1nc2ccccc2[nH]1)c1ccccc1,7.8,-17.8,-0.1,-6.9,18.9,-20.1
CCCCNc1c(-c2cccc(-c3ccc(OC)cc3)c2)nc2cc(C)ccn12,27.8*,-32.4,15.2,-7.2,41.5*,-13.1
COC(=O)c1cccc(NC(=O)CSc2nc(O)c(-c3ccccc3)c(=O)[nH]2)c1,0.1,10.7,0.9,0.2,-5.3,24.4*
OC(COCc1ccc2c(c1)OCO2)CN1CCCCC1 (stereo unspecified),0.1,5.6,0.0,-3.2,-12.6,3.8
CC(=O)c1ccc(NC(=O)CSc2ccc(-c3sc(C)nc3C)nn2)cc1,31.9*,-16.6,23.7,2.7,2.9,-8.3
CC(C(=O)Nc1cccnc1)c1ccc([N+](=O)[O-])cc1 (stereo unspecified),-8.4,1.1,3.3,1.8,-0.3,-4.3
Oc1ccc(N=C/C=C/c2cccc(Br)c2)cc1-c1nc2ccccc2s1,8.2,-3.5,-0.3,2.6,-1.0,31.6*
CC(C)CCN1C(=O)c2cccc3c(N)ccc(c23)C1=O,70.1*,-31.6,97.4*,313.1*,47.3*,-17.5
CCCC(=O)N1CCN(c2nc3ccc(Br)cc3s2)CC1,7.2,-8.3,12.5,2.1,1.1,28.9*
COCCN1CCN(C(=O)c2cc(COc3ccc(F)c(F)c3)on2)CC1,-2.8,1.5,1.3,-5.3,-10.3,10.1
Cc1nnc(SCC(=O)NC2CCCCCC2)n1C(C)C,19.6,-5.4,0.7,-1.6,7.5,-2.0
Cc1cccc(NC(=O)c2cc(S(=O)(=O)N3CCc4ccccc43)cn2C)c1C,4.7,-2.4,0.0,0.5,-1.9,-0.2
COc1ccc(-n2nnnc2C(c2ccccc2OC(F)(F)F)N2CCN(C/C=C/c3ccccc3)CC2)cc1 (stereo unspecified),5.0,-19.4,0.5,-6.4,-25.9,-7.8
O=C(O)c1cccc(Nc2nc(Nc3ccccc3)nc(N3CCCC3)n2)c1,-4.0,12.0,-0.4,-0.9,-6.1,24.8*
O=C(N/N=C1/CCSC1)c1cc(Br)ccc1O,45.5*,-17.8,8.3,-0.6,-5.3,-4.0
CN1C(=O)/C(=C/c2ccccc2Cl)Sc2ccc(C(=O)N3CCCC3)cc21,-2.9,8.7,2.2,20.6,-3.1,-1.8

# Bioassay records as filed in PubChem.
